ChEMBL document CHEMBL4732158, “Bicyclic Ligand-Biased Agonists of S1P: Exploring Side Chain Modifications to Modulate the PK, PD, and Safety Profiles” (J Med Chem, 2021)

How the values were obtained:
Rattus norvegicus [1] = assay: Antiinflammatory activity in complete freund's adjuvant-induced Lewis rat model of arthritis assessed as reduction in paw swelling at 0.3 mg/kg, po administered via gavage once daily and measured at day 13 to 20 by plethysmometric method relative to control; assay type: functional; set-up: scale not given: the % may be the effect or the level left; conditions: time 13-20 day
[2] = AUC ratio in orally dosed Beagle dog blood assessed as phosphate metabolite to parent compound; assay type: ADME, organism-based, Canis lupus familiaris; conditions: in vivo, po
Procedure, shortened: (§1)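 Phosphate-to-parent ratio computed as blood AUC ratio after oral dosing in rats, dogs and monkeys.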

[3] = Drug concentration in Lewis rat blood assessed as concentration of parent compound at 2 mg/kg, po measured at 4 hrs by LC-MS/MS analysis; assay type: ADME, organism-based; conditions: Lewis, blood, read-out: Ct
Procedure, shortened: (§2)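 Lewis rats (n = 2−4) dosed orally at 0.5, 1, 2 or 5 mg/kg; blood parent and phosphate metabolite concentrations and lymphocyte counts taken 4 and 24 h post-dose; phosphate-to-parent ratio from 24 h levels; significance versus vehicle by ANOVA with Dunnett's test.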

[4] = Terminal half life in dog at 1 mg/kg, po; assay type: ADME, organism-based, Canis lupus familiaris; conditions: in vivo, read-out: beta t1/2 (converted)
[5] = Terminal half life in cynomolgus monkey at 1 mg/kg, po or 1 mg/kg, iv; assay type: ADME, organism-based, Macaca fascicularis; conditions: in vivo, read-out: beta t1/2 (converted)
Procedure, shortened: (§3)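 Single IV and oral dosing in male animals, n = 3. Rats were Sprague-Dawley. Vehicle: 18.4% hydroxypropyl-β-cyclodextrin in 13.8 mM citric acid. Blood concentrations followed over time; terminal T1/2 and steady-state volume of distribution taken from the IV dose.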

Rattus norvegicus [6] = assay: Reduction in circulating lymphocytes count in Lewis rat at 2 mg/kg, po measured at 4 hrs by hematology analyzer based analysis; assay type: functional; set-up: scale not given: the % may be the effect or the level left
Procedure, shortened: (§4)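 Lewis rats (n = 2−4) dosed orally; whole-blood lymphocyte counts taken 4 h and 24 h after dosing and reduction expressed versus vehicle-treated rats. Significance by ANOVA with Dunnett's test (p < 0.05 vs vehicle). Blood levels of parent and phosphate metabolite measured at the same time points in this PK/PD screen.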

[7] = Volume of distribution at steady state in cynomolgus monkey at 1 mg/kg, po or 1 mg/kg, iv; assay type: ADME, organism-based, Macaca fascicularis; conditions: in vivo, read-out: Vdss; procedure, shortened: as §3
[8] = AUC ratio in orally dosed Sprague-Dawley rat blood assessed as phosphate metabolite to parent compound; assay type: ADME, organism-based; conditions: in vivo, po; procedure, shortened: as §1
[9] = Cardiotoxicity in human iPSC derived cardiomyocytes assessed as change in heart rate at 1 nM measured over 2 hrs by multi-electrode array relative to control; assay type: toxicity, cell-based; conditions: stem cell-derived cardiomyocyte, 0.001 µM
Procedure, shortened: (§5)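 Phosphate metabolite of each compound prepared and tested on cultured human induced pluripotent stem cell-derived cardiomyocytes at 1 and 10 nM; beat rate change averaged over three or more replicates per concentration unless noted (some n = 2).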

[10] = Clearance in cynomolgus monkey at 1 mg/kg, iv; assay type: ADME, organism-based, Macaca fascicularis; conditions: in vivo
[11] = Reduction in circulating lymphocytes count in Lewis rat at 2 mg/kg, po measured at 24 hrs by hematology analyzer based analysis; assay type: Functional, organism-based; set-up: scale not given: the % may be the effect or the level left; conditions: in vivo; procedure, shortened: as §4
[12] = Cardiotoxicity in human iPSC derived cardiomyocytes assessed as change in heart rate at 10 nM measured over 2 hrs by multi-electrode array relative to control; assay type: toxicity, cell-based; conditions: stem cell-derived cardiomyocyte, 0.01 µM; procedure, shortened: as §5
[13] = Ratio of drug metabolism in Lewis rat blood assessed as phosphate ester metabolite to parent drug at 2 mg/kg, po measured at 24 hrs by LC-MS/MS analysis; assay type: ADME, organism-based; conditions: in vivo; procedure, shortened: as §2
[14] = Half life in Lewis rat at 2 mg/kg, po measured at 4 to 72 hrs; assay type: ADME, organism-based; conditions: Lewis, in vivo, time 4-72 hrs
Procedure, shortened: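 Half-life estimated from oral-dosing blood PK profiles in Lewis rats sampled at four time points: 4, 24, 48 and 72 h.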

[15] = Pulmonary toxicity in Lewis rat assessed as fold elevation of BAL protein content at 2 mg/kg, po by chemistry analyzer based analysis relative to control; assay type: organism-based; conditions: in vivo
Procedure, shortened: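 Lewis rats dosed orally; bronchoalveolar lavage protein measured at study end, expressed as fold over vehicle control.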

[16] = AUC ratio in orally dosed cynomolgus monkey blood assessed as phosphate metabolite to parent compound; assay type: ADME, organism-based, Macaca fascicularis; conditions: in vivo, po; procedure, shortened: as §1
Rattus norvegicus [17] = assay: Antiinflammatory activity in complete freund's adjuvant-induced Lewis rat model of arthritis assessed as effective dose administered via oral gavage once daily by plethysmometric method; assay type: functional
[18] = Terminal half life in Sprague- Dawley rat at 2 mg/kg, iv; assay type: ADME, organism-based; conditions: in vivo, read-out: beta t1/2 (converted); procedure, shortened: as §3
[19] = Volume of distribution at steady state in Sprague- Dawley rat at 2 mg/kg, iv; assay type: ADME, organism-based; conditions: in vivo, read-out: Vdss; procedure, shortened: as §3
[20] = Oral bioavailability in cynomolgus monkey at 1 mg/kg; assay type: ADME, organism-based, Macaca fascicularis; conditions: in vivo
[21] = Drug concentration in Lewis rat blood assessed as concentration of parent compound at 2 mg/kg, po measured at 24 hrs by LC-MS/MS analysis; assay type: ADME, organism-based; conditions: in vivo, read-out: Ct; procedure, shortened: as §2
[22] = Clearance in Sprague- Dawley rat at 2 mg/kg, iv; assay type: ADME, organism-based; conditions: in vivo

For COCCCCCC1CCc2cc([C@H]3CC[C@](N)(CO)C3)ccc2C1 (single isomer, unassigned; 24), the Activity (Rattus norvegicus [1]) was 50%, the “Ratio AUC” value [2] was 0.31 and the concentration at 4 h [3] was 188 nM. It also gave a half-life [4] of 81 h, a half-life [5] of 17 h and an Activity (Rattus norvegicus [6]) of 67%. The Vd [7] was 9.9 L/kg, the “Ratio AUC” value [8] was 0.3 and the Activity [9] was -7%. The clearance [10] was 9.7 mL/min/kg, the Activity [11] was 82% and the Activity [12] was -23%. For the same compound, the Ratio [13] was 2.6, the half-life [14] was 18 h and the “fold change (FC)” value [15] was 1.5. The “Ratio AUC” value [16] was less than 0.1, the ED50 (Rattus norvegicus [17]) was 0.3 mg/kg and the half-life [18] was 19 h. For the same compound, the Vd [19] was 13 L/kg, the bioavailability [20] was 69% and the concentration [21] was 98 nM. The clearance [22] was 10 mL/min/kg.
